From ChEMBL document CHEMBL2062507, “Myxobacteria versus sponge-derived alkaloids: the bengamide family identified as potent immune modulating agents by scrutiny of LC-MS/ELSD libraries” (Bioorg Med Chem, 2012)
Activity calls are given as the source filed them. The calls are words filed in the database; no cut-off is given here.

Tests used:
RAW264.7 [1] = experiment: Cytotoxicity against mouse RAW264.7 cells after 18 hrs by MTT assay; type: cell-based; settings: RAW264.7, 18 h
[2] = Inhibition of LPS-stimulated NFkappaB activation transfected in mouse RAW264.7 cells after 18 hrs by luciferase reporter gene assay; settings: RAW264.7, 18 h
RAW264.7 [3] = experiment: Antiinflammatory activity in mouse RAW264.7 cells assessed as inhibition of LPS-stimulated MCP1 expression up to 10 uM by quantitative RT-PCR analysis; type: functional, cell-based
Method in brief: (§1)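 LPS (100 ng/mL)-stimulated RAW264.7 cells co-treated with compound at 0.01–10 μM. Total RNA (0.5 μg) DNase I-treated, reverse transcribed, cDNAs pooled per condition, SYBR Green real-time PCR array. mRNA normalised to GAPDH. Three independent experiments, one-way ANOVA, p<0.05 taken as significant.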

RAW264.7 [4] = experiment: Inhibition of LPS-stimulated NFkappaB activation transfected in mouse RAW264.7 cells at 0.01 to 10 uM after 4 hrs by measuring IKappaBalpha phosphorylation by Western blot analysis; type: cell-based
Method in brief: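 RAW264.7 cells grown near confluent in 6-well plates and given increasing compound concentrations with LPS for 4 h at 37 °C. Lysed in SDS loading buffer, run on 4–15% SDS-PAGE gels and blotted. Probed with anti-phospho-IκB and anti-IκB (1:1000), then HRP secondary. Detected by chemiluminescence on film, β-actin as loading control.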

RAW264.7 [5] = experiment: Antiinflammatory activity in mouse RAW264.7 cells assessed as inhibition of LPS-stimulated TNFalpha expression up to 10 uM by quantitative RT-PCR analysis; type: functional, cell-based; method in brief: as §1
RAW264.7 [6] = experiment: Antiinflammatory activity in mouse RAW264.7 cells assessed as inhibition of LPS-stimulated IL-6 expression up to 10 uM by quantitative RT-PCR analysis; type: functional, cell-based; method in brief: as §1
HCT-116 = experiment: Cytotoxicity against human HCT116 cells after 48 hrs by SRB assay; type: functional, cell-based; settings: HCT-116, 48 h
RAW264.7 [7] = experiment: Antiinflammatory activity in mouse RAW264.7 cells assessed as inhibition of LPS-stimulated iNOS expression up to 10 uM by quantitative RT-PCR analysis; type: functional, cell-based; method in brief: as §1
RAW264.7 [8] = experiment: Antiinflammatory activity in mouse RAW264.7 cells assessed as inhibition of LPS-stimulated nitric oxide production up to 10 uM after 30 mins by Greiss method; type: functional, cell-based
Method in brief: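 RAW264.7 cells grown 24 h in RPMI1640 in 96-well plates, then given fresh medium with compound and E. coli 055:B5 LPS. Supernatant mixed with Griess reagent (sulfanilamide, N-1-naphthylethylenediamine, H3PO4) for 30 min at room temperature in the dark. Absorbance read at 530 nm and converted to nitrite using a sodium nitrite standard curve.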

CC1=C(O)C(=O)C=C2C1=CC=C1[C@@]2(C)CC[C@@]2(C)[C@@H]3C[C@](C)(C(=O)O)CC[C@]3(C)CC[C@]12C [CELASTROL]
IC50 (RAW264.7 [1]): > 50000 nM
IC50 [2]: 200 nM

CCCCCCCCCCCCCC(=O)O[C@H]1CC[C@H](NC(=O)[C@H](OC)[C@H](O)[C@@H](O)[C@H](O)/C=C/C(C)C)C(=O)NC1 [BENGAMIDE A]
IC50 (RAW264.7 [1]): > 50000 nM
Activity (RAW264.7 [3]): Dose-dependent effect
IC50 (RAW264.7 [3]): 500 nM
inhibition (RAW264.7 [4]): Active
Activity (RAW264.7 [5]): Dose-dependent effect
IC50 (RAW264.7 [5]): 500 nM
IC50 [2]: 75 nM
Activity (RAW264.7 [6]): Dose-dependent effect
IC50 (RAW264.7 [6]): 1000 nM
IC50 (HCT-116): 18 nM
Activity (RAW264.7 [7]): inactive
Activity (RAW264.7 [8]): inactive

CCCCCCCCCCCCCC(=O)O[C@H](/C=C/C(C)C)[C@H](O)[C@@H](O)[C@@H](OC)C(=O)N[C@H]1CCCCNC1=O [BENGAMIDE P]
IC50 (HCT-116): 730 nM

CO[C@@H](C(=O)N[C@H]1CCCCNC1=O)[C@H](O)[C@@H](O)[C@H](O)/C=C/C(C)C [BENGAMIDE E]
IC50 (RAW264.7 [1]): > 50000 nM
inhibition (RAW264.7 [4]): Active
IC50 [2]: 7500 nM
IC50 (HCT-116): 60 nM

CCC(C)/C=C/[C@@H](O)[C@H](O)[C@@H](O)[C@@H](OC)C(=O)N[C@H]1CCCCN(C)C1=O (mixture of isomers)
IC50 (RAW264.7 [1]): > 50000 nM
IC50 [2]: 2000 nM
IC50 (HCT-116): 1500 nM

CO[C@@H](C(=O)N[C@H]1CC[C@@H](OC(=O)C2CCCCC2)CN(C)C1=O)[C@H](O)[C@@H](O)[C@H](O)/C=C/C(C)(C)C
IC50 (RAW264.7 [1]): > 50000 nM
IC50 [2]: 500 nM
IC50 (HCT-116): 40 nM

CCCCCCCCCCCCCC(=O)O[C@H]1CC[C@H](NC(=O)[C@H](OC)[C@H](O)[C@@H](O)[C@H](O)/C=C/C(C)C)C(=O)N(C)C1 [BENGAMIDE B]
IC50 (RAW264.7 [1]): > 50000 nM
Activity (RAW264.7 [3]): Dose-dependent effect
IC50 (RAW264.7 [3]): 500 nM
inhibition (RAW264.7 [4]): Active
Activity (RAW264.7 [5]): Dose-dependent effect
IC50 (RAW264.7 [5]): 500 nM
IC50 [2]: 85 nM
Activity (RAW264.7 [6]): Dose-dependent effect
IC50 (RAW264.7 [6]): 500 nM
IC50 (HCT-116): 2 nM
Activity (RAW264.7 [7]): inactive
Activity (RAW264.7 [8]): inactive

CCC(C)/C=C/[C@@H](O)[C@H](O)[C@@H](O)[C@@H](OC)C(=O)N[C@H]1CCCCNC1=O (mixture of isomers)
IC50 (RAW264.7 [1]): > 50000 nM
IC50 [2]: 2000 nM
IC50 (HCT-116): 1100 nM
